Compound activity as filed in PubChem BioAssay.
Compounds with a hit are over-represented: about 2.5% of the library has one in this group of screens.
Pemphigus Ab inh = inhibitors of pemphigus antibody binding to DSG3, primary screen, biochemical, bead-based, flow cytometry, scFv-GFP; Desmoglein-3 (Homo sapiens), P32926; DSG3-coupled beads, scFv-anti-DSG3-GFP binding; hits give low values; binding (percent of control), % at 10 µM; AID 588358, 2011; hit rate 0.48% among 310,000;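 active = binding more than 3 SD below its plate's average and above zero; inconclusive = below that plate limit but binding exactly zero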;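 also: hits lower antibody fragment binding to DSG3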
SUMO1-SIM PPI = modulators of SUMO1 protein-protein interactions, primary screen, biochemical, uHTS; hit rate 0.33% among 360,000; Small ubiquitin-related modifier 1 (Homo sapiens), P63165; SUMO1 binding to a labelled peptide, TR-FRET, 1 h; AID 602429, 2012; inhibition, % at 20 µM; in the data active = inhibition above about 37%
UHRF1 binding = UHRF1 methylated DNA binding inhibitors, primary screen, counter-screen for MBD2 inhibitor project, biochemical, TR-FRET, human UHRF1, single concentration. UHRF1 binding to methylated oligo. inhibition, % at 4.4 µM. hit rate 0.75% among 370,000;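 also: UHRF1 SRA domain binding a hemimethylated CpG hairpin DNA probe; 0% = median of test compound wells and 100% = reference inhibitor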
HCV NS3 hel inh = inhibitors of HCV NS3 helicase, primary screen, biochemical, Cy5 molecular beacon fluorescence | hit rate 0.56% among 290,000 | Hepatitis C virus NS3 helicase | inhibition, % at 10.9 µM | NS3 helicase DNA unwinding;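 active = inhibition above the mean of all tested compounds plus 3 SD, set per campaign, cut at about 35% in these data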;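 also: 0% = DMSO wells and 100% = thioflavine S control wells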
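test system = hepatitis C virus NS3 helicase domain fragment enzyme | reagent = annealed dual-labelled DNA beacon duplex, ATP-started | times = 1 h at 25 °C | detection = Cy5 fluorescence, 0 and 60 min reads | read-out basis = percent inhibition from t60/t0 fluorescence ratio | control set = DMSO and thioflavine S | replication = one well per compound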
DNMT1 inh = human DNMT1 methyltransferase inhibitors, primary screen, biochemical, molecular beacon, fluorescence, HinP1I cleavage, uHTS | inhibition (reported as % activation of signal), % at 10 µM | hit rate 0.83% among 360,000 | DNA (cytosine-5)-methyltransferase 1 (Homo sapiens), P26358 | AID 588458, 2011; in the data active = inhibition above about 50%
MBD2 inh = inhibitors of MBD2 binding to methylated DNA, primary screen, biochemical, TR-FRET, DNA-binding domain, human. Methyl-CpG-binding domain protein 2 (Homo sapiens), Q9UBB5. MBD2 binding to methylated oligonucleotide. inhibition, % at 4.4 µM. hit rate 0.31% among 370,000; in the data active = inhibition above about 13%
UHRF1 DNA bind = UHRF1 methylated DNA binding inhibitors, counter-screen for MBD2 inhibitor project, biochemical, TR-FRET, human UHRF1. shares compounds with MBD2 inh. inhibition, % at 4.4 µM. hit rate 25% among 1,000. UHRF1 binding to methylated oligonucleotide;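 also: UHRF1 SRA domain binding a labeled hemimethylated CpG hairpin DNA; 0% = vehicle only and 100% = reference inhibitor with vehicle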
MBD2 DBD conf = inhibitors of MBD2 binding to methylated DNA, confirmation, biochemical, TR-FRET, DNA-binding domain, human; shares compounds with MBD2 inh; TR-FRET MBD2-DBD binding to methylated oligonucleotide; inhibition, % at 4.4 µM; hit rate 26% among 1,000; in the data active = inhibition above about 14%
Starred values were filed as active, the others as inactive; ? = inconclusive; . = no result shown; ! = not active in a repeat. Rule as the data show it, unless noted: active = inhibition above about 21%; inactive = the rest.

SMILES	Pemphigus Ab inh	SUMO1-SIM PPI	UHRF1 binding	HCV NS3 hel inh	DNMT1 inh	MBD2 inh	UHRF1 DNA bind	MBD2 DBD conf
O=C(COC(=O)CCCNC(=O)c1ccc(Cl)cc1)Nc1ccc(Br)cc1	97	-4	23*	2	2	13*	2	2
CCCN(C(=O)c1cc2c(s1)CCC2)c1c(N)n(Cc2ccccc2)c(=O)[nH]c1=O	86	6	11	17	53*	13*	14	18*
O=C(c1cc(COc2ccc(F)cc2F)on1)N1CCCC(c2ccccc2)C1 (stereo not drawn)	113	1	25*	0	-3	15*	4	2
COc1ccc(CN2CCSCC2)c(C)c1C	111	2	2	-9	-1	5	.	.
CC(C)(C)n1cnc2cc(NC(=O)c3cccs3)ccc21	107	3	-1	0	0	0	.	.
Cc1ccc(N(CN2CCCC2=O)C(=O)c2ccccc2)cc1	.	3	-4	-15	-1	17*	8	5
O=C(CNc1cccc2ccccc12)N/N=C/C=C/c1ccco1	98	-12	-5	-2	-18	0	.	.
COc1cc(Br)c(C(=O)c2nccc3cc(OC)c(OC)cc23)cc1OC	93	19	25*	-4	92*	14*	37*	26*
COc1cccc2c1C(=O)c1c(O)c3c(c(O)c1C2=O)CC(O)(C(C)=O)CC3OC1CC(N(C)C)C(O)C(C)O1 (stereo not drawn)	89	-65	96*	.	-253	111*	101*	111*
Cc1c(C(Nc2ccccn2)c2ccc(Cl)cc2)c(=O)n(-c2ccccc2)n1C (stereo not drawn)	.	8	-1	-5	0	-1	.	.
CCOc1cc(N2CCOCC2)c(OCC)cc1NC(C)C(=O)N1CCN(CC)CC1 (stereo not drawn)	105	-18	91*	8	-4	51*	1	-3
CCOC(=O)C(Cc1ccc(NC(C)=O)cc1)N1C(=O)c2ccccc2C1=O (stereo not drawn)	.	-4	20	.	5	17*	2	-1
COc1cc(S(=O)(=O)NCCc2ccc3c(c2)OCO3)ccc1-n1cnnn1	101	2	8	-5	-2	2	.	.
CCN(CC)CCCNc1nc2ccccc2c2[nH]c3ccc(OC)cc3c12	104	-77	85*	.	-81	91*	96*	109*
Cn1cc(Br)c(C(=O)Nc2sc3c(c2C(N)=O)CCCC3)n1	113	27	2	3	-3	0	.	.
CCCCCNC(=O)N[C@H](C(=O)O)C(C)C	90	1	1	6	-1	16*	8	5
CC(C)CC1Nc2ncnc(N3CCOCC3)c2N(Cc2ccc(Cl)cc2)C1=O (stereo not drawn)	101	-3	24*!	.	-5	21*!	2	1
CC(C)CN1C(=O)C[C@@]2(C(=O)N(C)c3ccc(NS(=O)(=O)C4CC4)cc32)C1c1ccccc1 (stereo partly drawn)	.	.	15	.	.	15*	12	8
Cc1cc(NC(=O)C(C)SCC(=O)N(C)CC(=O)Nc2ccc(F)cc2)no1 (stereo not drawn)	98	10	-1	.	0	1	.	.
